Each structure is given as a SMILES string. Active and inactive are the calls of the source. No cut-off for these calls is given here.

Holding throughout (assay type): functional, cell-based
Assay [1] has as its system T-cell. In words: Induction of IL4 production in C57BL/6 mouse natural killer T cells after 48 hrs by cytometric bead array. In outline: (§1)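 Spleen cells (approx. 4 × 10⁵) from female C57BL/6 mice aged 6–8 weeks were cultured 48 h at 37 °C in humidified 5% CO₂. Medium was RPMI 1640 with 10% heat-inactivated FCS, 2 mM L-glutamine, penicillin/streptomycin and 10 mM Hepes, plus glycolipid at 2, 20 or 200 ng/mL. Supernatant IFN-γ, IL-4 and IL-13 were read by cytometric bead array with PE detection, interpolated from standard curves. Values are means of three wells.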

In assay [2] the test system is T-cell. In words: Induction of IL13 production in C57BL/6 mouse natural killer T cells after 48 hrs by cytometric bead array. In short, it runs like this:
as §1

Assay [3] concerns T-cell. In words: Induction of IFN-gamma production in C57BL/6 mouse natural killer T cells after 48 hrs by cytometric bead array. In short, it runs like this: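 Spleen cells (about 4 × 10⁵) from female C57BL/6 mice aged 6–8 weeks, in RPMI 1640 with 10% heat-inactivated FCS, glutamine, antibiotics and Hepes, at 37 °C in 5% CO₂. Cells were stimulated with glycolipid at 2, 20 or 200 ng/mL for 48 h. Supernatant IFN-γ was measured by cytometric bead array on FACS against a kit standard curve. Mean of three wells.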

The subject of assay [4] is T-cell. The assay is described as follows: Induction of IFN-gamma production in C57BL/6 mouse natural killer T cells upto 200 ng/ml after 48 hrs by cytometric bead array relative to KRN7000. In short, it runs like this:
as §1

Assay [5] deals with T-cell. The assay is described as follows: Induction of IL13 production in C57BL/6 mouse natural killer T cells at 2 ng/ml after 48 hrs by cytometric bead array. In outline: as §1
The subject of assay [6] is T-cell. The assay is described as follows: Induction of IL4 production in C57BL/6 mouse natural killer T cells at 2 ng/ml after 48 hrs by cytometric bead array. In short, it runs like this:
as §1

Turning to `CCCCCCCCCCCCCC[C@@H](O)[C@@H](O)[C@H](CC[C@H]1O[C@H](CO)[C@H](O)[C@H](O)[C@H]1O)NS(=O)(=O)c1ccc(C)cc1`, the outcome in assay [1], in assay [2] and in assay [3] was inactive.
On to `CCCCCCCCCCCCCC[C@@H](O)[C@@H](O)[C@H](CO[C@H]1O[C@H](CO)[C@H](O)[C@H](O)[C@H]1O)NS(=O)(=O)c1cccc(C)c1`, for which the outcome in assay [1] and in assay [2] was Active. Besides, in assay [4], the outcome was inactive.
For `CCCCCCCCCCCCCCCCCCCCCCCCCC(=O)N[C@@H](CO[C@H]1O[C@H](CO)[C@H](O)[C@H](O)[C@H]1O)[C@H](O)[C@H](O)CCCCCCCCCCCCCC`, the outcome in assay [1] and in assay [2] was Active.
Consider `CCCCCCCCCCCCCC[C@@H](O)[C@@H](O)[C@H](CO[C@H]1O[C@H](CO)[C@H](O)[C@H](O)[C@H]1O)NS(=O)(=O)c1ccccc1C`, for which the outcome in assay [1] and in assay [2] was Active. Also, in assay [4], the outcome was inactive.
Take `CCCCCCCCCCCCCC[C@@H](O)[C@@H](O)[C@H](CO[C@H]1O[C@H](CO)[C@H](O)[C@H](O)[C@H]1O)NS(=O)(=O)c1ccc(-c2ccccc2)cc1`: the outcome in assay [1] and in assay [2] was Active. Further, the outcome in assay [4] was inactive.
On to `CCCCCCCCCCCCCC[C@@H](O)[C@@H](O)[C@H](CO[C@H]1O[C@H](CO)[C@H](O)[C@H](O)[C@H]1O)NS(=O)(=O)c1ccc(NC(C)=O)cc1`, for which the outcome in assay [5], in assay [1], in assay [6] and in assay [2] was Active. In assay [4], the result was inactive.
With `CCCCCCCCCCCCCC[C@@H](O)[C@@H](O)[C@H](CO[C@H]1O[C@H](CO)[C@H](O)[C@H](O)[C@H]1O)NS(=O)(=O)c1ccc(C)cc1`, the outcome in assay [1] and in assay [2] was Active. The outcome in assay [4] was inactive.
Consider `CCCCCCCCCCCCCC[C@@H](O)[C@@H](O)[C@H](CO[C@H]1O[C@H](CO)[C@H](O)[C@H](O)[C@H]1O)NS(=O)(=O)c1ccc(OC)cc1`, for which the outcome in assay [1] and in assay [2] was Active. In assay [4], the outcome was inactive.
Turning to `CCCCCCCCCCCCCC[C@@H](O)[C@@H](O)[C@H](CO[C@H]1O[C@H](CO)[C@H](O)[C@H](O)[C@H]1O)NS(=O)(=O)c1cccc2ccccc12`, the outcome in assay [1] and in assay [2] was Active. Moreover, in assay [4], the outcome was inactive.
For the molecule `CCCCCCCCCCCCCCCCS(=O)(=O)N[C@@H](CO[C@H]1O[C@H](CO)[C@H](O)[C@H](O)[C@H]1O)[C@H](O)[C@H](O)CCCCCCCCCCCCCC`, the result in assay [4] was inactive.
Turning to `CCCCCCCCCCCCCCCCCC(=O)N[C@@H](CO[C@H]1O[C@H](CO)[C@H](O)[C@H](O)[C@H]1O)[C@H](O)[C@H](O)CCCCCCCCCCCCCC`, the result in assay [3] was Active.
On the same count and under the same terms, the entry for `CCCCCCCCCCCCCC[C@@H](O)[C@@H](O)[C@H](CO[C@H]1O[C@H](CO)[C@H](O)[C@H](O)[C@H]1O)NC(=O)c1ccc(C)cc1` is “inactive”.
Consider `CCCCCCCCCCCCCCCCCCCCCCCC(=O)N[C@@H](CO[C@H]1O[C@H](CO)[C@H](O)[C@H](O)[C@H]1O)[C@H](O)[C@H](O)CCCCC`, for which the outcome in assay [1] and in assay [2] was Active.

The values above are taken from ChEMBL document CHEMBL1144229, “RCAI-17, 22, 24-26, 29, 31, 34-36, 38-40, and 88, the analogs of KRN7000 with a sulfonamide linkage: their synthesis and bioactivity for mouse natural killer T cells to produce Th2-biased cytokines” (Bioorg Med Chem, 2008).
